From ChEMBL document CHEMBL1142487, “Design, synthesis, and structure-activity relationship of novel opioid kappa-agonists” (Bioorg Med Chem, 2008)
pIC50: −log10 of the molar value. The source made the active and inactive calls. The calls are words filed in the database; no cut-off is given here.

Assays:
[1] = tested on: Mus musculus; test: Antinociceptive activity in sc dosed mouse assessed as inhibition of acetic acid-induced writhing administered 15 mins before acetic acid challenge; type: functional
Method in brief: (§1)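 Male mice (5 weeks old) received test compound sc into the rostral back or po, 15 min before ip 0.6% aqueous acetic acid (0.1 mL/10 g). Writhes were counted over 10 min, starting 10 min after the acid. […] The po/sc ED50 ratio was calculated.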

[2] = tested on: Mus musculus; test: Antinociceptive activity in po dosed mouse assessed as inhibition of acetic acid-induced writhing administered 15 mins before acetic acid challenge; type: functional; method in brief: as §1
[3] = tested on: Mus musculus; test: Ratio of ED50 for acetic acid-induced writhing in po dosed mouse to ED50 for acetic acid-induced writhing in sc dosed mouse; type: functional; method in brief: as §1
[4] = biological target: Delta-type opioid receptor (Mus musculus) (UniProt P32300); test: Equilibrium constant, ratio of IC50 for delta opioid receptor in ddy mouse vas deferens in presence of 10 nM Naltrindole to IC50 for delta opioid receptor in ddy mouse vas deferens
Method in brief: (§2)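 Electrically stimulated ddY mouse vas deferens was held in Krebs-Henseleit at 37 °C under 95% O2/5% CO2. Tissue was preincubated 20 min with antagonist before the test agonist: naloxone 30 nM (μ), NTI 10 nM (δ), or nor-BNI 10 nM (κ). IC50s were compared with and without antagonist. Ke = [antagonist]/(IC50 ratio − 1).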

[5] = biological target: Mu-type opioid receptor (Mus musculus) (UniProt P42866); test: Equilibrium constant, ratio of IC50 for mu opioid receptor in ddy mouse vas deferens in presence of 30 nM naloxone to IC50 for mu opioid receptor in ddy mouse vas deferens; method in brief: as §2
[6] = biological target: Kappa-type opioid receptor (Mus musculus) (UniProt P33534); test: Equilibrium constant, ratio of IC50 for kappa opioid receptor in ddy mouse vas deferens in presence of 10 nM nor-BNI to IC50 for kappa opioid receptor in ddy mouse vas deferens; method in brief: as §2
[7] = biological target: Kappa-type opioid receptor (Mus musculus, UniProt P33534); test: Agonist activity at kappa opioid receptor in ddy mouse vas deferens assessed as inhibition of electric stimulation-induced contraction; type: functional, tissue-based
[8] = tested on: Mus musculus; test: Inhibition of acetic acid-induced writhing in sc dosed mouse up to 180 mins administered 15 mins before acetic acid challenge; type: functional, organism-based
[9] = tested on: Mus musculus; test: Antinociceptive activity in mouse assessed as inhibition of acetic acid-induced writhing at 10 mg/kg, sc administered 15 mins before acetic acid challenge; type: functional; details: route subcutaneous; method in brief: as §1
[10] = biological target: Kappa-type opioid receptor (Mus musculus) (UniProt P33534); test: Agonist activity at kappa opioid receptor in ddy mouse vas deferens assessed as inhibition of electric stimulation-induced contraction at 1 uM; type: functional, tissue-based
[11] = tested on: Mus musculus; test: Antinociceptive activity in sc dosed kappa opioid receptor antagonist nor-BNI treated mouse assessed as inhibition of acetic acid-induced writhing administered 15 mins before acetic acid challenge; type: functional, organism-based
[12] = tested on: Mus musculus; test: Antinociceptive activity in sc dosed mu opioid receptor antagonist naloxone treated mouse assessed as inhibition of acetic acid-induced writhing administered 15 mins before acetic acid challenge; type: functional, organism-based
[13] = tested on: Mus musculus; test: Antinociceptive activity in sc dosed delta opioid receptor antagonist […] treated mouse assessed as inhibition of acetic acid-induced writhing administered 15 mins before acetic acid challenge; type: functional, organism-based

Compound	ED50 [1] [mg/kg]	ED50 [2] [mg/kg]	Ratio ED50 [3]	Ke [4] [nM]	Ke [5] [nM]	Ke [6] [nM]	pIC50 [7]	Activity [8]	inhibition in vivo at 10 mg/kg [9] [%]	inhibition [10] [%]	Activity [11]	Activity [12]	Activity [13]
CC(=O)Nc1ccc2c3c1O[C@H]1[C@H](N(C)C(=O)/C=C/c4ccoc4)CC[C@@]4(O)[C@@H](C2)N(CC2CC2)CC[C@]314	> 10	–	–	–	–	–	–	–	–	–	–	–	–
CN(C(=O)/C=C/c1ccoc1)[C@H]1CC[C@@]2(O)[C@H]3Cc4ccc(O)c5c4[C@@]2(CCN3CC2CC2)[C@H]1O5	–	0.13	–	–	–	–	–	–	–	–	–	–	–
CN(C(=O)Cc1ccc(Cl)c(Cl)c1)[C@H]1CC[C@@]2(O)[C@H]3Cc4ccc(O)c5c4[C@@]2(CCN3CC2CC2)[C@H]1O5	–	0.83	48	17.1	53	0.55	9.40	–	–	–	–	–	–
CN1CC[C@]23c4c5ccc(O)c4O[C@H]2[C@H](N(C)C(=O)/C=C/c2ccoc2)CC[C@@]3(O)[C@H]1C5	1.03	–	–	33	8.1	6.3	7.26	–	–	–	–	–	–
Cc1cccc(/C=C/C(=O)N(C)[C@@H]2CC[C@@]3(O)[C@H]4Cc5ccc(O)c6c5[C@@]3(CCN4CC3CC3)[C@H]2O6)c1	–	0.064	9.7	64.5	1780	1.95	9.49	Active	–	–	–	–	–
CN(C(=O)/C=C/c1ccoc1)[C@@H]1CC[C@@]2(O)[C@H]3Cc4ccc(O)c5c4[C@@]2(CCN3CCc2ccccc2)[C@H]1O5	1.03	–	–	–	–	–	–	–	–	–	–	–	–
CCCCCC(=O)N[C@@H]1CC[C@@]2(O)[C@H]3Cc4ccc(O)c5c4[C@@]2(CCN3CC2CC2)[C@H]1O5	–	–	–	2.3	4.4	0.26	7.60	–	25	–	–	–	–
CN(C(=O)/C=C/c1ccccc1)[C@@H]1CC[C@@]2(O)[C@H]3Cc4ccc(O)c5c4[C@@]2(CCN3CC2CC2)[C@H]1O5	0.002	0.011	5.5	263	922	0.861	9.78	Active	–	–	–	–	–
CN(C(=O)Cc1ccc(Cl)c(Cl)c1)[C@@H]1CC[C@@]2(O)[C@H]3Cc4ccc(O)c5c4[C@@]2(CCN3CC2CC2)[C@H]1O5	–	18	39.1	1110	17000	1.37	7.77	–	–	–	–	–	–
CN(C(=O)/C=C/c1cccs1)[C@@H]1CC[C@@]2(O)[C@H]3Cc4ccc(O)c5c4[C@@]2(CCN3CC2CC2)[C@H]1O5	0.0027	0.026	9.6	89.6	–	0.28	10.00	Active	–	–	–	–	–
CN(C(=O)/C=C/C1CCCCC1)[C@@H]1CC[C@@]2(O)[C@H]3Cc4ccc(O)c5c4[C@@]2(CCN3CC2CC2)[C@H]1O5	0.004	0.071	17	143	5710	1.08	9.34	Active	–	–	–	–	–
O=C(/C=C/c1ccoc1)S[C@@H]1CC[C@@]2(O)[C@H]3Cc4ccc(O)c5c4[C@@]2(CCN3CC2CC2)[C@H]1O5	> 10	–	–	–	–	–	–	–	–	–	–	–	–
CN(C(=O)/C=C/c1ccoc1)[C@@H]1CC[C@@]2(O)[C@H]3Cc4ccc(N)c5c4[C@@]2(CCN3CC2CC2)[C@H]1O5	0.2	–	–	–	–	–	–	–	–	–	–	–	–
CCC/C=C/C(=O)N(C)[C@@H]1CC[C@@]2(O)[C@H]3Cc4ccc(O)c5c4[C@@]2(CCN3CC2CC2)[C@H]1O5	–	0.21	8.8	–	1800	0.072	9.19	–	–	–	–	–	–
CN(C(=O)/C=C/c1ccccc1)[C@H]1CC[C@@]2(O)[C@H]3Cc4ccc(O)c5c4[C@@]2(CCN3CC2CC2)[C@H]1O5	0.0033	0.032	9.7	41.6	14000	0.16	9.38	Active	–	–	–	–	–
CN(C(=O)/C=C/c1ccoc1)[C@@H]1CC[C@@]2(O)[C@H]3Cc4cccc5c4[C@@]2(CCN3CC2CC2)[C@H]1O5	–	–	–	8.4	12	0.07	7.57	–	–	–	–	–	–

Compound	ED50 [1] [mg/kg]	ED50 [2] [mg/kg]	Ratio ED50 [3]	Ke [4] [nM]	Ke [5] [nM]	Ke [6] [nM]	pIC50 [7]	Activity [8]	inhibition in vivo at 10 mg/kg [9] [%]	inhibition [10] [%]	Activity [11]	Activity [12]	Activity [13]
CN(C(=O)/C=C/c1ccoc1)[C@@H]1CC[C@H]2[C@H]3Cc4ccc(O)c5c4[C@@]2(CCN3CC2CC2)[C@H]1O5	0.02	–	–	1.31	8.04	0.07	10.46	–	–	–	–	–	–
CCCCCCS[C@@H]1CC[C@@]2(O)[C@H]3Cc4ccc(O)c5c4[C@@]2(CCN3CC2CC2)[C@H]1O5	15.8	–	–	–	–	–	–	–	–	38	–	–	–
COc1cccc(/C=C/C(=O)N(C)[C@@H]2CC[C@@]3(O)[C@H]4Cc5ccc(O)c6c5[C@@]3(CCN4CC3CC3)[C@H]2O6)c1	0.0011	0.0048	4.4	96.4	60.9	1.6	9.12	Active	–	–	–	–	–
CN(C(=O)/C=C/c1cccc(C(F)(F)F)c1)[C@@H]1CC[C@@]2(O)[C@H]3Cc4ccc(O)c5c4[C@@]2(CCN3CC2CC2)[C@H]1O5	–	0.034	7.4	291	–	3.2	9.33	–	–	–	–	–	–
CN(C(=O)/C=C/c1ccc(C(F)(F)F)cc1)[C@@H]1CC[C@@]2(O)[C@H]3Cc4ccc(O)c5c4[C@@]2(CCN3CC2CC2)[C@H]1O5	–	0.026	1.1	78	524	0.2	10.15	Active	–	–	–	–	–
CN(C(=O)/C=C/c1cccc(F)c1)[C@@H]1CC[C@@]2(O)[C@H]3Cc4ccc(O)c5c4[C@@]2(CCN3CC2CC2)[C@H]1O5	–	0.007	3.7	276	–	2.37	8.80	Active	–	–	–	–	–
CCCCCCN[C@@H]1CC[C@@]2(O)[C@H]3Cc4ccc(O)c5c4[C@@]2(CCN3CC2CC2)[C@H]1O5	–	–	–	–	14	0.3	8.70	–	–	–	–	–	–
CCCCCCO[C@@H]1CC[C@@]2(O)[C@H]3Cc4ccc(O)c5c4[C@@]2(CCN3CC2CC2)[C@H]1O5	1.78	–	–	1.5	4.5	0.12	7.80	–	–	–	–	–	–
CN(C(=O)CCc1ccccc1)[C@@H]1CC[C@@]2(O)[C@H]3Cc4ccc(O)c5c4[C@@]2(CCN3CC2CC2)[C@H]1O5	–	0.29	7.3	188	–	0.008	10.72	–	–	–	–	–	–
CN(C(=O)/C=C/c1cccc([N+](=O)[O-])c1)[C@@H]1CC[C@@]2(O)[C@H]3Cc4ccc(O)c5c4[C@@]2(CCN3CC2CC2)[C@H]1O5	–	0.22	12.9	89	185	1.4	9.64	–	–	–	–	–	–
O=C(/C=C/c1ccoc1)N[C@@H]1CC[C@@]2(O)[C@H]3Cc4ccc(O)c5c4[C@@]2(CCN3CC2CC2)[C@H]1O5	0.95	–	–	8100	–	0.44	9.06	–	–	–	–	–	–
CN(C(=O)/C=C/c1ccoc1)[C@@H]1CC[C@@]2(O)[C@H]3Cc4ccc(O)c5c4[C@@]2(CCN3)[C@H]1O5	7.07	–	–	–	–	–	–	–	–	–	–	–	–
CN(C(=O)c1ccc2ccccc2c1)[C@@H]1CC[C@@]2(O)[C@H]3Cc4ccc(O)c5c4[C@@]2(CCN3CC2CC2)[C@H]1O5	3.6	–	–	–	–	–	–	–	–	–	–	–	–
CN(C(=O)/C=C/c1ccoc1)[C@@H]1CC[C@@]2(O)[C@H]3Cc4ccc(O)c5c4[C@@]2(CCN3CC2CC2)[C@H]1O5.Cl [NALFURAFINE HYDROCHLORIDE]	–	0.032	–	–	–	–	–	Active	–	–	inactive	Active	Active
CN(C(=O)/C=C/c1ccsc1)[C@@H]1CC[C@@]2(O)[C@H]3Cc4ccc(O)c5c4[C@@]2(CCN3CC2CC2)[C@H]1O5	–	0.04	9.5	–	–	1.71	10.00	Active	–	–	–	–	–
CN(C(=O)/C=C/c1ccco1)[C@@H]1CC[C@@]2(O)[C@H]3Cc4ccc(O)c5c4[C@@]2(CCN3CC2CC2)[C@H]1O5	–	0.015	9.4	–	–	0.2	9.26	Active	–	–	–	–	–
